In brackets after ≈: the same amount, converted by molar mass.

In data set [1] the target is Mitogen-activated protein kinase 14 (Homo sapiens, UniProt Q16539). Kind of data set: Inhibition of p38alpha MAPK (unknown origin) using ATF-2 as substrate after 1 hr by ELISA.
The target of data set [2] is Glycogen synthase kinase-3 alpha (Homo sapiens, UniProt P49840). Kind of data set: Inhibition of human recombinant full length GSK3alpha using YRRAAVPPSPSLSRHSSPHQ(pS)EDEEE as substrate preincubated with enzyme for 10 mins followed by substrate and 25 uM ATP addition measured after 60 mins by ADP-Glo luminescence assay. The method in brief: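 Recombinant human GSK3α at 0.50 ng/µL, 25 µM ATP, 0.2 µg/µL substrate G50-58, serial compound dilutions. Kinase was preincubated with compound 10 min at rt, then run 60 min at rt after substrate/ATP addition. ADP-Glo reagent 60 min, detection reagent 30 min, luminescence read. Uninhibited-kinase and ATP/substrate-only controls were included.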
Sequence of Glycogen synthase kinase-3 alpha (P49840 whole entry): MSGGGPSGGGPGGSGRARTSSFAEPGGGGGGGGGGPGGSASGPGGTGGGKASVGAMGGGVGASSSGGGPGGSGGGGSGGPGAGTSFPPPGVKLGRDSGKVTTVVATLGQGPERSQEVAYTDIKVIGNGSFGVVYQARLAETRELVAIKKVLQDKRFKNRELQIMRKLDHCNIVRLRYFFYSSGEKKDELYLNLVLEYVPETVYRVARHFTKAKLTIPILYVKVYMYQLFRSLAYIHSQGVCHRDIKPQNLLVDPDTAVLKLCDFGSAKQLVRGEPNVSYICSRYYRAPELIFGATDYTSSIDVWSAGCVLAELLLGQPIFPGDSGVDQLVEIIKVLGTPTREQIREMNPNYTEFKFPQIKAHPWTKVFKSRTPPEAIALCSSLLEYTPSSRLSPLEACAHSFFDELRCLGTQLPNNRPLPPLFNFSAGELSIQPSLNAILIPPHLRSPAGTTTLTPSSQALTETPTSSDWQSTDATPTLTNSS

The nature of data set [3]: Metabolic stability in human liver microsomes assessed as parent compound remaining after 60 mins by LC-MS analysis relative to control. Type of data set: ADME, Microsome. The settings on record: read-out: Stability.
The nature of data set [4]: Metabolic stability in human liver microsomes assessed as parent compound remaining after 120 mins by LC-MS analysis relative to control. The conditions noted are these: read-out: Stability. It is filed as ADME, Microsome.
A short description of data set [5]: Drug uptake in RjOrl:Swiss CD-1 mouse brain at 10 mg/kg, iv administered as single dose measured after 2 hrs by LC-MS analysis. It is filed as ADME, organism-based. The settings on record: read-out: Drug uptake. The method in brief: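 Adult male RjOrl:Swiss CD-1 mice got one intravenous dose of 10 mg/kg. Plasma was sampled at 10, 30 and 120 min. After the last sample the mice were sacrificed and brains dissected. Blood and brain samples were prepared and analysed by LC-MS for parent and sulfoxide metabolite; brain levels reported as ng/g.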

The nature of data set [6]: Plasma clearance in RjOrl:Swiss CD-1 mouse at 10 mg/kg, iv administered as single dose measured after 10 mins by LC-MS analysis. It is filed as ADME, organism-based. In a few lines: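 Adult male mice received a single 10 mg/kg intravenous injection. Plasma was sampled at 10, 30 and 120 min after dosing. Samples were prepared and analyzed by LC-MS.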
A further data set addresses CYP1A2 (Homo sapiens, UniProt P05177). Kind of data set: Inhibition of human recombinant CYP1A2 expressed in baculovirus infected insect cells using 3-cyano-7-ethoxycoumarin as substrate at 10 uM in presence of NADPH by fluorimetric analysis relative to control. Type of data set: ADME. The settings on record: probe 3-cyano-7-ethoxycoumarin.
Another data set addresses CYP2C9 (Homo sapiens, UniProt P11712). Put plainly: Inhibition of human recombinant CYP2C9 expressed in baculovirus infected insect cells using OOMR as substrate at 10 uM in presence of NADPH by fluorimetric analysis relative to control. Type of data set: ADME. The settings on record: probe OOMR.
Data set [7] in a line: Solubility of the compound in PBS buffer at pH 7.8 after 1 hr by HPLC analysis. Type of data set: physicochemical.
The target of data set [8] is RAC-alpha serine/threonine-protein kinase (Homo sapiens) (UniProt P31749). Kind of data set: Inhibition of recombinant human AKT1 at 1 uM using CREBtide as substrate measured after 60 mins in presence of ATP by LANCE assay relative to control.
Data set [9] deals with Serine/threonine-protein kinase Chk2 (Homo sapiens) (UniProt O96017). Kind of data set: Inhibition of human recombinant CHK2 at 1 uM using CREBtide as substrate incubated for 15 mins in presence of ATP by LANCE assay relative to control. The method in brief:
(§1)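 Kinase panel run by an outside provider (Eurofins Cerep) in a LANCE assay, single test concentration of 1 µM, results as percent inhibition.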

For data set [10], the target named is Fibroblast growth factor receptor 2 (Homo sapiens) (UniProt P21802). Put plainly: Inhibition of human recombinant FGFR2 at 1 uM using Ulight-CAGAGAIETDKEYYTVKD as substrate measured after 15 mins in presence of ATP by LANCE assay relative to control. The method in brief:
as §1

For data set [11], the target named is Fibroblast growth factor receptor 3 (Homo sapiens) (UniProt P22607). Put plainly: Inhibition of human recombinant FGFR3 at 1 uM using Ulight-CAGAGAIETDKEYYTVKD as substrate measured after 90 mins in presence of ATP by LANCE assay relative to control. In a few lines:
as §1

The target in data set [12] is Insulin receptor (Homo sapiens) (UniProt P06213). Kind of data set: Inhibition of human recombinant IR at 1 uM using Ulight-Poly GAT[EAY(1:1:1)]n as substrate measured after 10 mins in presence of ATP by LANCE assay relative to control. The method in brief:
as §1

In data set [13] the target is Tyrosine-protein kinase JAK3 (Homo sapiens) (UniProt P52333). Kind of data set: Inhibition of human recombinant JAK3 at 1 uM using Ulight-CAGAGAIETDKEYYTVKD as substrate measured after 60 mins in presence of ATP by LANCE assay relative to control. The method in brief:
as §1

Data set [14] has as its target Mitogen-activated protein kinase 8 (Homo sapiens) (UniProt P45983). Kind of data set: Inhibition of human recombinant JNK1 at 1 uM using Ulight-CFFKNIVTPRTPPPSQGK-amide as substrate measured after 60 mins in presence of ATP by LANCE assay relative to control. In a few lines: as §1
For data set [15], the target named is Vascular endothelial growth factor receptor 2 (Homo sapiens) (UniProt P35968). Put plainly: Inhibition of human recombinant KDR at 1 uM using Ulight-CAGAGAIETDKEYYTVKD as substrate measured after 60 mins in presence of ATP by LANCE assay relative to control. In a few lines: as §1
Sequence of Vascular endothelial growth factor receptor 2 (Homo sapiens) (P35968 whole entry): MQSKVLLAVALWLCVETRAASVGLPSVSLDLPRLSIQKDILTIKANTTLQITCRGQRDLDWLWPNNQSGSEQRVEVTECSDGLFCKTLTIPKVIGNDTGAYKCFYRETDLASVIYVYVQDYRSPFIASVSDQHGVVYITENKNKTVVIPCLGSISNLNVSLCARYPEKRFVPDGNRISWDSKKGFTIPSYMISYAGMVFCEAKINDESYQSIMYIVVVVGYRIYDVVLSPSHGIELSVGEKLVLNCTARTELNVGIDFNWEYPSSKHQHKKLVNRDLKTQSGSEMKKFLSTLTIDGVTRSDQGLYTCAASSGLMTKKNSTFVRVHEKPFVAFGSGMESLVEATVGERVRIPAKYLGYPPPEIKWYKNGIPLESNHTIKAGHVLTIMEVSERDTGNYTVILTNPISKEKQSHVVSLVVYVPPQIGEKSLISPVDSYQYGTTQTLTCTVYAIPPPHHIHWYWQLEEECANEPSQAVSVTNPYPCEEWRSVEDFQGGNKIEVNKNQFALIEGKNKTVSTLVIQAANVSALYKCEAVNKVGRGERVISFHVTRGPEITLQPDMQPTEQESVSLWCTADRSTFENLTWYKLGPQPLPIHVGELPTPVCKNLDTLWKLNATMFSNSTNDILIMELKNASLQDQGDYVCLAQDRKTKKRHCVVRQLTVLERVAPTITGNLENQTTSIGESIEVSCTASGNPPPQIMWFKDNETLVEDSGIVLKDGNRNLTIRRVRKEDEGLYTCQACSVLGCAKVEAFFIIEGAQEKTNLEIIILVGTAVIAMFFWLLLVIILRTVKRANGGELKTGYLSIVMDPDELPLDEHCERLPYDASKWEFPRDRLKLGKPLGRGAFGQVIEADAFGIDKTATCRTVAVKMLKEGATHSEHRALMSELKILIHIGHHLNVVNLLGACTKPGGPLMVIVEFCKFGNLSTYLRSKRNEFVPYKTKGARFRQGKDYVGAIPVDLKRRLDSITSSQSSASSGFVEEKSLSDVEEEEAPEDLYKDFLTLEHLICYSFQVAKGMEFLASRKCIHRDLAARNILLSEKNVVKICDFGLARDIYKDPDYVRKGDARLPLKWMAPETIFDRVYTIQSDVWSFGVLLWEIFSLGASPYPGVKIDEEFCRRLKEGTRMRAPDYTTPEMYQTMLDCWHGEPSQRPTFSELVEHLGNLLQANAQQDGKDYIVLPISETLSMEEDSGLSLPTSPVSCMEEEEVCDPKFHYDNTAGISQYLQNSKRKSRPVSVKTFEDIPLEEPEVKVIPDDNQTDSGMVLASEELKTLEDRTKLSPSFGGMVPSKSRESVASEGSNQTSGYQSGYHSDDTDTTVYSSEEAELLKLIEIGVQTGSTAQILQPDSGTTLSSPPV
The target in data set [16] is MAP kinase-activated protein kinase 2 (Homo sapiens) (UniProt P49137). Kind of data set: Inhibition of human recombinant MAPKAPK2 at 1 uM using CREBtide as substrate measured after 15 mins in presence of ATP by LANCE assay relative to control. The method in brief:
as §1

Data set [17] addresses Hepatocyte growth factor receptor (Homo sapiens) (UniProt P08581). Put plainly: Inhibition of human recombinant MET at 1 uM using Ulight-CAGAGAIETDKEYYTVKD as substrate measured after 60 mins in presence of ATP by LANCE assay relative to control. The method in brief: as §1
For data set [18], the target named is MAP kinase-interacting serine/threonine-protein kinase 2 (Homo sapiens) (UniProt Q9HBH9). Put plainly: Inhibition of human recombinant MNK2 at 1 uM using CREBtide as substrate measured after 90 mins in presence of ATP by LANCE assay relative to control. The method in brief:
as §1

In data set [19] the target is Serine/threonine-protein kinase PAK 4 (Homo sapiens) (UniProt O96013). Kind of data set: Inhibition of human recombinant PAK4 at 1 uM using Ulight-RRRSLLE as substrate measured after 30 mins in presence of ATP by LANCE assay relative to control. The method in brief:
as §1

The target in data set [20] is Rho-associated protein kinase 1 (Homo sapiens) (UniProt Q13464). Put plainly: Inhibition of human recombinant ROCK1 at 1 uM using Ulight-RRRSLLE as substrate measured after 20 mins in presence of ATP by LANCE assay relative to control. The method in brief: as §1
Sequence of Rho-associated protein kinase 1 (Homo sapiens) (Q13464 2-1354 limits assumed): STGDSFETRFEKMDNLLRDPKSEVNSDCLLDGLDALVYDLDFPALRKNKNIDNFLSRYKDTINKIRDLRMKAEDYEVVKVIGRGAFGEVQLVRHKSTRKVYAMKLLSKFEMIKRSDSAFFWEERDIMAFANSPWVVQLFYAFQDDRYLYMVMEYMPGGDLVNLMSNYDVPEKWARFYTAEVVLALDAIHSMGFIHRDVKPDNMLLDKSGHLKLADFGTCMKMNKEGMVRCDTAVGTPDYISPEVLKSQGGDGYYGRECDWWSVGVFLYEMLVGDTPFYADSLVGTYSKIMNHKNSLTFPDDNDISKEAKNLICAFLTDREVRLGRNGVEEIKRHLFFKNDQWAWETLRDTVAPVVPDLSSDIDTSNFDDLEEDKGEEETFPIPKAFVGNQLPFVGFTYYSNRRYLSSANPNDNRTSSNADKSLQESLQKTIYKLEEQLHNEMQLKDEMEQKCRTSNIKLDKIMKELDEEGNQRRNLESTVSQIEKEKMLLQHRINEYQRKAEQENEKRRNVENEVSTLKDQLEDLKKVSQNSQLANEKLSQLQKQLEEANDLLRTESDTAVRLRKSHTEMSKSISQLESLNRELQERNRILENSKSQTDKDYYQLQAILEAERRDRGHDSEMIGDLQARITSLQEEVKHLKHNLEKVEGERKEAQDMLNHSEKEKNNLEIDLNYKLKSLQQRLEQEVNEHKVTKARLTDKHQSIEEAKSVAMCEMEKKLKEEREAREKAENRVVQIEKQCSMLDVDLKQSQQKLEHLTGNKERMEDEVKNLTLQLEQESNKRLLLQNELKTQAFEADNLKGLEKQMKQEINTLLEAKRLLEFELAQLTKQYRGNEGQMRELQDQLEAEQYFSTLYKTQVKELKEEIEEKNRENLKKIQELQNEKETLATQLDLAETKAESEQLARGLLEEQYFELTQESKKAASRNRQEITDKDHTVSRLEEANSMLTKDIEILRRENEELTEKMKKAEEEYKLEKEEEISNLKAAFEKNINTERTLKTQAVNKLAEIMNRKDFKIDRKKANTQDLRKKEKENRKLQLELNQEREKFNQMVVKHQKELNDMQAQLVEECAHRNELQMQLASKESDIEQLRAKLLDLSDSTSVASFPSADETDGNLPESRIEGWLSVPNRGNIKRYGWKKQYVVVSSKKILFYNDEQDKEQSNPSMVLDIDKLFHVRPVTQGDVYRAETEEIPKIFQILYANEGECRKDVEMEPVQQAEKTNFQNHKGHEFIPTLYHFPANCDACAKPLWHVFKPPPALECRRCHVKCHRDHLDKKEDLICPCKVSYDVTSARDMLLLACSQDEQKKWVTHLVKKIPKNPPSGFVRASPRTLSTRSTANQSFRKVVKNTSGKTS
The nature of data set [21]: Ratio of drug concentration in RjOrl:Swiss CD-1 mouse brain at 10 mg/kg, iv to IC50 for p38alpha MAPK (unknown origin). It is filed as ADME, organism-based. The settings on record: in vivo. The method in brief:
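Adult male mice received a single 10 mg/kg intravenous dose. After the final plasma sample at 2 h, the mice were sacrificed and brains dissected. Brain concentration was measured by LC-MS and related to the in vitro IC50 values for GSK3β and p38α.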

Sequence of Mitogen-activated protein kinase 8 (Homo sapiens) (P45983 whole entry): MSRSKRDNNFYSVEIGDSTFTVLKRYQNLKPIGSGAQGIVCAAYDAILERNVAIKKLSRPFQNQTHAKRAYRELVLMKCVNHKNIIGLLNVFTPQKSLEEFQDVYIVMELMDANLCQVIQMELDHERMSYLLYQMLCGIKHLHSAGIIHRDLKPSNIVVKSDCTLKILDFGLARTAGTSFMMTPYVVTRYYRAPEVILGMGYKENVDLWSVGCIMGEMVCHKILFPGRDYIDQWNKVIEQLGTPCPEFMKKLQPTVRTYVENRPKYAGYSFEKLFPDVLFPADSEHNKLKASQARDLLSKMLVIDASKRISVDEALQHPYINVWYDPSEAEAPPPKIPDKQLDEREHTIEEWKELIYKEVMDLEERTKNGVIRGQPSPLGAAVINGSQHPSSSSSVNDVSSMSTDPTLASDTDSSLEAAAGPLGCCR
Sequence of MAP kinase-activated protein kinase 2 (Homo sapiens) (P49137 whole entry, looked up): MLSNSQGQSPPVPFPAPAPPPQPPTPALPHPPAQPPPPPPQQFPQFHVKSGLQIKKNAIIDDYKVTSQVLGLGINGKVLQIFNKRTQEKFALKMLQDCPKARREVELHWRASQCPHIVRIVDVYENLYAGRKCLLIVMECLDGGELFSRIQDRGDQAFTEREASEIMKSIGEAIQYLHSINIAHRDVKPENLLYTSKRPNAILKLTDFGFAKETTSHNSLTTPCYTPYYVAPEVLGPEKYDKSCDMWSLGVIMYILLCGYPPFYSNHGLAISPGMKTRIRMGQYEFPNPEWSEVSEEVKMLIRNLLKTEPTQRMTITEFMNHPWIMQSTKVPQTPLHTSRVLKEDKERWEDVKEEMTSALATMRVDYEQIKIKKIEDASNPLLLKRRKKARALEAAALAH
Sequence of CYP1A2 (P05177 whole entry): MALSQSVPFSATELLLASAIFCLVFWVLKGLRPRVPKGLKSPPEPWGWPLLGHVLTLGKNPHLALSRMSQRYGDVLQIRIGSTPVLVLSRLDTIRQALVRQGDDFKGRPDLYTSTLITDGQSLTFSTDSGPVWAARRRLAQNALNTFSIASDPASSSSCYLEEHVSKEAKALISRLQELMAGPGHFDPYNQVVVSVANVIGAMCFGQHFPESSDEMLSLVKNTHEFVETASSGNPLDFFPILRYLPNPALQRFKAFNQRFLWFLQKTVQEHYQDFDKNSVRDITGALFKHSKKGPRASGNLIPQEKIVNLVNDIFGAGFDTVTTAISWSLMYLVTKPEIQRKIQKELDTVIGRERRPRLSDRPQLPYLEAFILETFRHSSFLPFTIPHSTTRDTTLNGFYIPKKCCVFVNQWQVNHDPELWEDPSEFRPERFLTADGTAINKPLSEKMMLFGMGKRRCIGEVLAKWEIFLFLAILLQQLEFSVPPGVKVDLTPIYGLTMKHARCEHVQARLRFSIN
Sequence of MAP kinase-interacting serine/threonine-protein kinase 2 (Homo sapiens) (Q9HBH9 whole entry, looked up): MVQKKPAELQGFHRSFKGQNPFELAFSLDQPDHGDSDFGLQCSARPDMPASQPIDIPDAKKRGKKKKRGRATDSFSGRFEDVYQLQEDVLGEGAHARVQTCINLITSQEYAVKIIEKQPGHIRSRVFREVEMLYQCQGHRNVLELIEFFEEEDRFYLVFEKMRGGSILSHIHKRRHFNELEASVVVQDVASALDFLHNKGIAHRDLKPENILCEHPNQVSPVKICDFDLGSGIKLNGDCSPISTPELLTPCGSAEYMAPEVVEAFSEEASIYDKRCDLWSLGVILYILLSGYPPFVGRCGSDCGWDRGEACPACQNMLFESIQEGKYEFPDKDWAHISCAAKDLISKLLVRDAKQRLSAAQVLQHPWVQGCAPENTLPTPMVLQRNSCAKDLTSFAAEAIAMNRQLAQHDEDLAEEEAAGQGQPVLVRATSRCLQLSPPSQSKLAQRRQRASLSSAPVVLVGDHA

Regarding `CCc1nc(-c2ccc(F)cc2)c(-c2ccnc(NC(=O)C3CC3)c2)[nH]1`, the IC50 in data set [1] is 16 nM; in data set [2], 301 nM. The remaining at 1 h in data set [3] was found to be 95.2%. Moreover, the remaining at 2 h in data set [4] is 96.4%. In addition, in data set [5], the concentration at 2 h worked out at 13.3 ng/g. Besides, the concentration at 10 min in data set [6] turned out to be 850 ng/mL. The inhibition at 10 µM on CYP1A2 and at CYP2C9 was 83.6% in each case. The compound also came in with a solubility at 1 h in [7] of 155 µg/mL (≈ 442 µM). In addition, the inhibition is 2.06% in [8]; -9.7% in data set [9]; 74.4% in [10]; 64.5% in [11]; 4.24% in data set [12]; 24.8% in data set [13]. Also, the inhibition in data set [14] is 78.3%; in data set [15], 98.7%; in [16] it was -4.86%; in data set [17] it was 54.9%; in data set [18], 1.16%; in data set [19], 4.82%. In addition, the inhibition in data set [20] was -8.13%. For the same compound, the Ratio in data set [21] amounted to 2.5.

For the origin of these results see ChEMBL document CHEMBL4393708, “Pyridinylimidazoles as dual glycogen synthase kinase 3β/p38α mitogen-activated protein kinase inhibitors” (Eur J Med Chem, 2019).
